For 95 molecules, cytotoxicity results are on record in ChEMBL document CHEMBL4513216, “Probing the Open Global Health Chemical Diversity Library for Multistage-Active Starting Points for Next-Generation Antimalarials” (ACS Infect Dis, 2020).

The nature of this series: Toxicity liver stage against HepG2, at 10uM. The format is cell-based. To be noted: human, HepG2-A16-CD81EGFP cells; read-out: INHIBITION
The arrangement: test concentration 10 uM, cell line HepG2-A16-CD81EGFP. In short, it runs like this:
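Uninfected HepG2-A16-CD81EGFP cells, 3 × 10^3 per well, 1536-well, plated on prespotted compound at 10 μM final, parasite-free screening media added to match infected plates; puromycin 10 μM positive, DMSO 0.5% negative; run in parallel with 48 h PbLuc assay at 37 °C, 5% CO2; viability by CellTiter-Glo luminescence, normalized to controls.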
Turning to `CCn1c(=O)n(CC)c2cc(S(N)(=O)=O)ccc21`, the cytotoxicity at 10 µM was -7.72%.

In the case of `N#Cc1cccc(CN2C[C@@H](F)[C@@H](OCc3nc4ccccc4[nH]3)C2)c1`, the cytotoxicity at 10 µM is 6%.

On to `O=C(NC[C@H]1OC[C@@H](NC2COC2)[C@@H]1O)C1CCCC1`, for which the cytotoxicity at 10 µM is -3.11%.

With `Cn1cc(CN2C[C@@H](F)[C@@H](OCc3nc4cnccc4[nH]3)C2)cn1`, the cytotoxicity at 10 µM is 6.88%.

As to `COc1ccc(OC)c(NC(=O)c2c(C)cn(C)c2CC(=O)O)c1`, the cytotoxicity at 10 µM was -1.52%.

Consider `COC1CN(C(=O)C2CC2)CCC(=O)N(C)c2ccccc21` (stereo not given), for which the cytotoxicity at 10 µM was -8.67%.

Consider `CCc1nc2c(c(C)c(C)n2Cc2cccnc2)c(N)c1C`, for which the cytotoxicity at 10 µM was 6.7%.

As to `COCC(=O)N(Cc1ccc2[nH]ccc2c1)C1CC1`, the cytotoxicity at 10 µM was -2.46%.

For the molecule `CCS(=O)(=O)c1cccc(C(=O)Nc2cccc3c2C(=O)N(C)C3=O)c1`, the cytotoxicity at 10 µM was -139%.

Consider `COC(CNC(=O)c1cn(C)nn1)c1ccc(C)s1` (stereo not given), for which the cytotoxicity at 10 µM was -8.11%.

As to `Cn1cc(CN2C[C@@H](N3CCCC3=O)[C@H]3OCCC[C@H]32)cn1`, the cytotoxicity at 10 µM came out at 8.92%.

For the molecule `CCS(=O)(=O)N1CCc2nnc(CN(C)C(C)C)n2CC1`, the cytotoxicity at 10 µM came to 0.872%.

Regarding `CC(C)CN1C(=O)CO[C@@H]2CN(C(=O)N(C)C)C[C@H]21`, the cytotoxicity at 10 µM turned out to be 0.657%.

Take `CC(C)CN1C(=O)CO[C@@H]2CN(C(=O)N3CCOCC3)C[C@H]21`: the cytotoxicity at 10 µM was -1.68%.

Take `CN(C)C(=O)N1CCC2(C1)CN(c1cccnc1)C(=O)CN2C` (stereo not given): the cytotoxicity at 10 µM stood at 6.96%.

Take `CN(C)CCO[C@@H]1CC[C@H]2[C@H]1OCCN2C(=O)c1ccncc1`: the cytotoxicity at 10 µM was 5%.

Regarding `Cc1cccc(CN2CCCC3(CCN(c4cccnc4)C3=O)C2)n1` (stereo not given), the cytotoxicity at 10 µM is -1.34%.

In the case of `O=C(O)c1cc(C2CC2)nc2c(Cl)cnn12`, the cytotoxicity at 10 µM turned out to be 8.63%.

As for `CNC(=O)c1cn[nH]c1C1CCN(Cc2ccccc2OC)C1` (stereo not given), the cytotoxicity at 10 µM is 7.16%.

For `Cc1cc(N)nc(C2(C)CCCN2C(=O)Cc2ccc(F)cc2)n1` (stereo not given), the cytotoxicity at 10 µM was -27.5%.

Consider `CCCNC(=O)C1(CC2CC(c3ccccc3OC)=NO2)CCOCC1` (stereo not given), for which the cytotoxicity at 10 µM amounted to 21.8%.

`CCC(=O)N1CCC(Cc2ccccc2-c2ccccc2F)(C(N)=O)C1` (stereo not given): the cytotoxicity at 10 µM was -10.8%.

As to `CC(=O)N1CCCC(c2ccc(Br)cn2)C1` (stereo not given), the cytotoxicity at 10 µM is -24.1%.

As to `Cc1cc(C)nc(Nc2cncc(C3CCCN(S(C)(=O)=O)C3)n2)n1` (stereo not given), the cytotoxicity at 10 µM is -16.1%.

`CCc1cccc2cc(CNCCCN3CCOCC3)c(=O)[nH]c12`: the cytotoxicity at 10 µM was -0.918%.

Consider `CCCn1ncc(CN2C[C@@H]3CCCN3C[C@@H]2Cc2ccccc2)c1C`, for which the cytotoxicity at 10 µM is -8.16%.

On to `O=S(=O)(c1cccs1)N1CCCCC1c1ccn[nH]1` (stereo not given), for which the cytotoxicity at 10 µM was -3%.

As to `COc1cccc(CN2CCC(c3nnc(-c4cnc(C)cn4)o3)C2)c1` (stereo not given), the cytotoxicity at 10 µM was -10.4%.

In the case of `Cc1ccc(C(=O)CC(SC2CCCCC2)C(=O)O)cc1` (stereo not given), the cytotoxicity at 10 µM is 7.53%.

As for `Cc1cc(CN2CCCN(c3ccc(C#N)cc3)CC2)no1`, the cytotoxicity at 10 µM worked out at 2.07%.

For `c1nc2c(c(N3CCCC(Cn4cncn4)C3)n1)CCC2` (stereo not given), the cytotoxicity at 10 µM came out at 52.4%.

Consider `CC(=O)c1cccc(OCCCC(=O)N(C)C2CCN(C)CC2)c1`, for which the cytotoxicity at 10 µM came out at 3.07%.

Consider `OCCN1CCN(CC2(O)CCCCC2)CC1`, for which the cytotoxicity at 10 µM turned out to be 3.66%.

`CN1CCC(CNC(=O)NCc2ccc(N(C)C)cc2)CC1`: the cytotoxicity at 10 µM was -1.42%.

In the case of `COc1ccc(-n2ccc(C(=O)N(C)C(C)C3(C)CC3)n2)cc1` (stereo not given), the cytotoxicity at 10 µM is -2.41%.

Take `O=C1C(NCc2cccc(O)c2)CCN1Cc1ccccc1` (stereo not given): the cytotoxicity at 10 µM was -0.539%.

Consider `Clc1ccccc1C1CN(CCc2ccncc2)CCO1` (stereo not given), for which the cytotoxicity at 10 µM is 3.61%.

As to `COCC(NC(=O)NCc1ccc(C)c(F)c1)c1ccco1` (stereo not given), the cytotoxicity at 10 µM was 4.96%.

Take `NC(=O)C(CNC(=O)Cc1ccc(F)cc1)Cc1ccc(F)cc1` (stereo not given): the cytotoxicity at 10 µM was 3.02%.

Regarding `CCn1c(C)nnc1SCCn1cc(-c2nccs2)nn1`, the cytotoxicity at 10 µM amounted to 2.91%.

Consider `CC(C)CCN1CC2(CCN(C(=O)C3(C)CC3)CC2)OC1=O`, for which the cytotoxicity at 10 µM amounted to 1.84%.

In the case of `Cc1cc(C(=O)N(Cc2c(C)nn(C)c2C)C(C)C)nc(C)n1`, the cytotoxicity at 10 µM is -9.85%.

`CCc1ncc(C(=O)N(CC)CCOC)cn1`: the cytotoxicity at 10 µM is 2.24%.

Consider `Cc1ccc(-n2cc(CN3CCN(C)[C@@H]4CS(=O)(=O)C[C@@H]43)cn2)cc1`, for which the cytotoxicity at 10 µM was -8.67%.

Turning to `CC(=O)N1CC2(CCN(c3nccc4ccccc34)CC2)CC1C(=O)O` (stereo not given), the cytotoxicity at 10 µM was 4.65%.

With `CCc1c(O)nc(SC(C)CC)n(-c2ccccc2)c1=O` (stereo not given), the cytotoxicity at 10 µM turned out to be 4.22%.

As to `Cn1ncc2c(NCCn3cccc3)nc(C3CCCC3)nc21`, the cytotoxicity at 10 µM is 3.07%.

With `COc1ncc(-c2cc(-c3ccn(C)c3)nc(N)c2C#N)cn1`, the cytotoxicity at 10 µM stood at 0.471%.

With `C=C(C)COc1cccc(CNCCc2c[nH]cn2)c1`, the cytotoxicity at 10 µM was determined as 8.95%.

Turning to `CC(C)c1cc(=O)[nH]c(-c2ccccc2CN2CCC(C)(C)C2)n1`, the cytotoxicity at 10 µM is -42%.

`Cc1nc(C(C)NC(=O)c2cn(C/C=C/c3ccccc3)nn2)n[nH]1` (stereo not given): the cytotoxicity at 10 µM was found to be 10.7%.

With `CCOCCN1CCN([C@@H]2c3ccccc3C3(CCNCC3)[C@H]2O)CC1`, the cytotoxicity at 10 µM is -0.777%.

Regarding `Cc1cccc2cc(CN3CCC(N4CCCC4)CC3)c(=O)[nH]c12`, the cytotoxicity at 10 µM was -3.45%.

Take `Cc1cc2c(=O)n(CCSc3ncn[nH]3)cnc2s1`: the cytotoxicity at 10 µM was determined as 8.87%.

With `Cc1cnccc1N1CCCN(Cc2ccc(-c3cc[nH]n3)o2)CC1`, the cytotoxicity at 10 µM was -5.13%.

Regarding `Cc1ncc(S(C)(=O)=O)c(N(C)CCCc2cnn(C)c2)n1`, the cytotoxicity at 10 µM is -1.07%.

On to `CN1CC2(CCNCC2)CC1C(=O)NCCCNc1cccnc1` (stereo not given), for which the cytotoxicity at 10 µM was determined as 6.24%.

With `c1ccc(OCCCn2ccnc2-c2cn(C3CCNCC3)nn2)cc1`, the cytotoxicity at 10 µM is -18.1%.

On to `COCCn1cnnc1CCNc1cc(C)nc2ccnn12`, for which the cytotoxicity at 10 µM is -1.42%.

Regarding `O=C(NCc1cn2c(n1)SCC2)c1ccc(CN2CCCCC2)cc1`, the cytotoxicity at 10 µM is -1.08%.

Take `Cc1cc(NCC2CCCO2)cc(=O)n1C` (stereo not given): the cytotoxicity at 10 µM is -8.19%.

As to `O=C1NC(=O)c2c3c(nc(O)c21)CCCC3`, the cytotoxicity at 10 µM was -4.69%.

Take `Cc1nc(CN2CCCC(NCc3nc4ccccc4s3)C2)no1` (stereo not given): the cytotoxicity at 10 µM is -0.84%.

Regarding `CC(C)c1noc(CN2CCCC2c2noc(C(C)C)n2)n1` (stereo not given), the cytotoxicity at 10 µM is -5.89%.

Turning to `CCN(Cc1nc2c(cnn2C)c(=O)[nH]1)Cc1ccco1`, the cytotoxicity at 10 µM was -2.8%.

Turning to `CNC(=O)CCNC(=O)CCc1c(C)nc2cc(O)nn2c1C`, the cytotoxicity at 10 µM was -2.7%.

On to `CC(=O)N1CCCC1C(=O)NCCOc1ccc(C(C)C)cc1` (stereo not given), for which the cytotoxicity at 10 µM is -5.26%.

`O=C(c1ccc(N2CCCC2)nn1)N1CCCC(n2ccnc2)C1` (stereo not given): the cytotoxicity at 10 µM was -16.2%.

Take `CC1CN(CC(=O)NC2CCOCC2)CCN1Cc1nccn1C` (stereo not given): the cytotoxicity at 10 µM is -6.57%.

Turning to `c1cncc(-c2noc(CNC3CCc4ncnn4C3)n2)c1` (stereo not given), the cytotoxicity at 10 µM is -5.57%.

For the molecule `CC(=O)c1cccc(NC(=O)CCn2nc(-c3cccs3)oc2=O)c1`, the cytotoxicity at 10 µM is -4.47%.

Consider `N#Cc1ccc(S(=O)(=O)NC(=O)COc2ccc3c(c2)CCC3)cc1`, for which the cytotoxicity at 10 µM is -9.36%.

Turning to `N#Cc1cn(C2CC2)c(=O)n(CC(O)c2ccccc2C(F)(F)F)c1=O` (stereo not given), the cytotoxicity at 10 µM is -4.22%.

Take `CC(NC(=O)c1ccsc1)c1ccc2c(c1)NC(=O)CO2` (stereo not given): the cytotoxicity at 10 µM was -11.7%.

Turning to `Cc1nn(C)c(Cl)c1C1CCCN1CC(=O)NCc1ccco1` (stereo not given), the cytotoxicity at 10 µM worked out at 1.48%.

For the molecule `CC(C)CN(CCc1ccccc1)Cc1nc2c(cnn2C)c(=O)[nH]1`, the cytotoxicity at 10 µM was -6.94%.

Take `O=C(c1ccc(O)nc1)N1CCC(Nc2cccnn2)CC1`: the cytotoxicity at 10 µM is -8.83%.

Turning to `CS(=O)(=O)NC1CCCN(C(=O)NCc2cccc(F)c2)C1` (stereo not given), the cytotoxicity at 10 µM was -18.8%.

Turning to `Cc1nc(CN(C)C2CCN(Cc3cccc4c3OCCO4)C2)no1` (stereo not given), the cytotoxicity at 10 µM is -13.9%.

Take `CCc1nccn1C1CCCN(C(=O)c2ccc3[nH]nnc3c2)C1` (stereo not given): the cytotoxicity at 10 µM amounted to 7.15%.

With `CC1CCCN(CCNC(=O)c2ccn(-c3ccccc3)n2)C1` (stereo not given), the cytotoxicity at 10 µM was -3.81%.

With `O=c1oc(-c2ccc(F)cc2)nn1CN1CCN(C2CCCC2)CC1`, the cytotoxicity at 10 µM was -1.78%.

As to `Cc1cnn(C2CN(Cc3nc(C(C)(C)C)no3)C2)c1`, the cytotoxicity at 10 µM is -7.28%.

Consider `Cn1ncc2c(=O)[nH]c(CN(Cc3cccc(F)c3)C3CC3)nc21`, for which the cytotoxicity at 10 µM was -13.1%.

For `CCc1nc(C)c(C(=O)NCCNc2ncccn2)s1`, the cytotoxicity at 10 µM was -2.16%.

Turning to `Cc1ccc(-c2cc(CNC(=O)N3CCC(CO)CC3)on2)cc1`, the cytotoxicity at 10 µM is -7.69%.

Turning to `CC(C)n1ccnc1CN1CCCN(C(=O)c2cc(Cl)c[nH]2)CC1`, the cytotoxicity at 10 µM is -3.79%.

Consider `Cc1nc(CN2CCCC(NCCc3ccccc3Cl)C2)no1` (stereo not given), for which the cytotoxicity at 10 µM was -11.8%.

Regarding `Cc1cnn(C2CCCN(C(=O)c3cnc4ccccc4n3)C2)c1` (stereo not given), the cytotoxicity at 10 µM was -10.7%.

For `O=C(NCCNc1ncccn1)N1CCSCC1`, the cytotoxicity at 10 µM was -8.26%.

`O[C@@]1(c2ccccn2)CC[C@H]2CN(Cc3ccccn3)C[C@H]21`: the cytotoxicity at 10 µM is -4.97%.

With `Cn1ccnc1CN1CCCC(Cc2ccnc3ccncc23)CC1` (stereo not given), the cytotoxicity at 10 µM is -0.751%.

Take `Cn1ccnc1NC[C@@H]1CCC[C@@H]2CN(Cc3nccs3)C[C@@H]21`: the cytotoxicity at 10 µM is 14%.

On to `Cc1cc(NCCO)nc(N2CCC(Cc3ccccc3)CC2)c1C#N`, for which the cytotoxicity at 10 µM was 4.35%.

For the molecule `Cc1nnc(N2C[C@@H]3CCCO[C@@H]3[C@H](N3CCCC3=O)C2)s1`, the cytotoxicity at 10 µM was found to be 17.4%.
